Compounds with a hit are over-represented: about 2.3% of the library has one in this group of screens.
TbHK1 inh = Trypanosoma brucei hexokinase 1 inhibitors, primary screen, biochemical, G6PDH-coupled NADH absorbance, MLSCN library. 0.11% of 220,000 active. inhibition, % at 10 µM. recombinant TbHK1, G6PDH-coupled NADH A340. hexokinase 1 [Trypanosoma brucei];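 active = inhibition of 50% or more in the single-dose primary screen; inactive = inhibition below 50%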
NPY2 pot ag = NPY-Y2 potentiators or agonists, primary screen, cell-based | 0.45% of 220,000 active | Neuropeptide Y receptor type 2 (Homo sapiens), P49146 | cells expressing NPY-Y2, potentiator/agonist read-out | activation, % at 3.6 µM; in the data active = activation above about 27%;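 also: cells stimulated with NPY near EC25 plus isoproterenol at EC100; 0% = vehicle plus submaximal agonist and 100% = vehicle plus saturating agonist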
Target sequence (P49146 whole entry, looked up): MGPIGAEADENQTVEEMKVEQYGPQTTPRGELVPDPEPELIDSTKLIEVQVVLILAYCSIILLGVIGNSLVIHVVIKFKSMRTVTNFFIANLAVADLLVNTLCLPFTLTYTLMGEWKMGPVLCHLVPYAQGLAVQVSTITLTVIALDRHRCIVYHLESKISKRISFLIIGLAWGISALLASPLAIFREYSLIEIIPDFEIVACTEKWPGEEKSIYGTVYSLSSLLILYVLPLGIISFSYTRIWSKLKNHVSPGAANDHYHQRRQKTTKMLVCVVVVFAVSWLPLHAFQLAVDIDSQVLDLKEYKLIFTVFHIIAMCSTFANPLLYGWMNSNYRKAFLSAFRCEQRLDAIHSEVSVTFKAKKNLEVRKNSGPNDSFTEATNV
NPY Y1 blocker = NPY-Y1 receptor antagonists, primary screen, cell-based. Neuropeptide Y receptor type 1 (Homo sapiens), P25929. HEK293-CNG Y1 cells, membrane potential fluorescence; NPY at EC95, then isoproterenol. inhibition, % at 3.6 µM. 1% of 200,000 active;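 active = inhibition above the campaign mean inhibition of all tested compounds plus 3 SD, cut at about 20% in these data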;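 also: 0% = DMSO wells given NPY plus isoproterenol and 100% = isoproterenol alone without NPY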
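Test system: HEK293 cells co-expressing NPY Y1 receptor and cyclic-nucleotide gated channel; Also added: NPY (25 nM), isoproterenol (1 µM), Ro 20-1724 (25 µM); Compound dosing: one concentration, 3.6 µM, in 0.4% DMSO; Timing: dye 3 h, compound 60 min room temperature, stimulation 45 min; Technique: Membrane-potential fluorescent dye readout.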
NPY-Y2 antag = NPY-Y2 receptor antagonists, primary screen, cell-based. inhibition, % at 2.7 µM. Neuropeptide Y receptor type 2 (Homo sapiens), P49146. 0.99% of 140,000 active. NPY-Y2 expressing cells, antagonist mode; in the data active = inhibition above about 17%;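 also: 0% = vehicle with agonist challenge and 100% = reference antagonist with challenge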
NPY1 pot ag = NPY-Y1 receptor potentiators or agonists, primary screen, cell-based; NPY-Y1 expressing cells, potentiator/agonist activation; activation, % at 3.6 µM; 0.37% of 220,000 active; in the data active = activation above about 33%, passing the limit was not always enough;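 also: cells stimulated with NPY at EC10 then isoproterenol at EC100; 0% = low agonist plus stimulus and 100% = saturating agonist plus stimulus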
m-calpain inh = inhibitors of pig calpain II, primary screen, biochemical, fluorogenic peptide substrate, 1536-well; inhibition, % at 16 µM; AID 1236, 2008; 0.37% of 220,000 active; purified calpain II, 30 min;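 active = inhibition above about 50%, limit read from the data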
Starred values were filed as active, the others as inactive.

What do the screens show for `CNc1nc(OCC(F)(F)F)nc(N2CCOCC2)n1`?
TbHK1 inh: -2; NPY2 pot ag: 14; NPY Y1 blocker: -1; NPY-Y2 antag: -1; NPY1 pot ag: -16; m-calpain inh: 3

How did CCOP(=O)(OCC)C(Nc1cccc(C(F)(F)F)c1)c1ccc(Br)cc1 (configuration not stated) do in these assays?
TbHK1 inh: -10; NPY2 pot ag: 1; NPY Y1 blocker: 12; NPY-Y2 antag: 9; NPY1 pot ag: 9; m-calpain inh: -24

How did CCc1cccc(CC)c1NC(=O)COC(=O)C1(c2ccc(Cl)cc2)CCCC1 do in these assays?
TbHK1 inh: -2; NPY2 pot ag: 6; NPY Y1 blocker: 40*; NPY-Y2 antag: 19*; NPY1 pot ag: -26; m-calpain inh: -4

What do the screens show for `CCOC(=O)C1=C(c2ccccc2)NC(SCC(=O)Nc2cccc(C)c2)=C(C#N)C1c1ccco1` (configuration not stated)?
TbHK1 inh: 4; NPY2 pot ag: -17; NPY Y1 blocker: 10; NPY-Y2 antag: 7; NPY1 pot ag: -14; m-calpain inh: -48

Results for N#Cc1c(NCCN)nc(-c2ccccc2)c2c1CCCC2 ?
TbHK1 inh: -13; NPY2 pot ag: -33; NPY Y1 blocker: 29*; NPY-Y2 antag: 24*; NPY1 pot ag: -37; m-calpain inh: 6

What do the screens show for `CCC(C)(C)NC(=O)C(c1ccccc1)N(Cc1cccs1)C(=O)Cn1nnc2ccccc21` (configuration not stated)?
TbHK1 inh: -1; NPY2 pot ag: -187; NPY Y1 blocker: 136*; NPY-Y2 antag: 133*; NPY1 pot ag: -328

How did Cc1ccc(NC(=O)COc2ccccc2CNC(C)(C)CC(C)(C)C)cc1 do in these assays?
TbHK1 inh: 18; NPY2 pot ag: -36; NPY Y1 blocker: 30*; NPY-Y2 antag: 25*; NPY1 pot ag: -18; m-calpain inh: 1

How did Fc1ccc(CNc2nc(-c3ccccc3)nc3ccccc23)cc1 do in these assays?
TbHK1 inh: 11; NPY2 pot ag: -30; NPY Y1 blocker: 12; NPY1 pot ag: -61; m-calpain inh: 55*

How did O=C(c1cc(COc2c(F)cccc2F)on1)N1CCC(c2ccccc2Cl)C1 (configuration not stated) do in these assays?
TbHK1 inh: -1; NPY2 pot ag: -19; NPY Y1 blocker: 12; NPY1 pot ag: -12; m-calpain inh: 55*

Results for Cc1c(CN(C)C)c2c(n1C)C(=O)c1ccc(Br)cc1-2 ?
TbHK1 inh: -4; NPY2 pot ag: -3; NPY Y1 blocker: 1; NPY-Y2 antag: 1; NPY1 pot ag: 13; m-calpain inh: 17

Results for COC(=O)C1C(=O)C=C(Nc2ccc(F)cc2)CC1c1ccc(OC)cc1 (configuration not stated) ?
TbHK1 inh: -19; NPY2 pot ag: 0; NPY Y1 blocker: -2; NPY-Y2 antag: 2; NPY1 pot ag: -24; m-calpain inh: -8

What do the screens show for `O=[N+]([O-])c1cnccc1Nc1cccc(F)c1`?
TbHK1 inh: -4; NPY2 pot ag: -19; NPY Y1 blocker: -2; NPY-Y2 antag: -1; NPY1 pot ag: 0; m-calpain inh: -1

Results for N=c1oc2ccc3ccccc3c2cc1C(N)=S ?
TbHK1 inh: -11; NPY2 pot ag: -7; NPY Y1 blocker: 3; NPY1 pot ag: -8; m-calpain inh: -117

What do the screens show for `Cc1[nH]c2ccccc2c1CCN(Cc1cccnc1)C(=S)Nc1ccc(F)cc1`?
TbHK1 inh: 0; NPY2 pot ag: 2; NPY Y1 blocker: -4; NPY1 pot ag: 26; m-calpain inh: 64*

Results for O=C(Nc1cccc(Cl)c1)OCc1cn(-c2ccccc2)nn1 ?
TbHK1 inh: 1; NPY2 pot ag: -17; NPY Y1 blocker: 21*; NPY1 pot ag: -11; m-calpain inh: -19

How did COc1ccc(NC(=O)OCCn2c([N+](=O)[O-])cnc2C)cc1 do in these assays?
TbHK1 inh: 13; NPY2 pot ag: 8; NPY Y1 blocker: -1; NPY-Y2 antag: -1; NPY1 pot ag: -3; m-calpain inh: -2

Results for CCC(C)(C(=O)NC1CCCCC1)N(CC1CCCO1)C(=O)Cc1cccs1 (configuration not stated) ?
TbHK1 inh: 0; NPY2 pot ag: 5; NPY Y1 blocker: 21*; NPY1 pot ag: 0; m-calpain inh: -8

How did CN(C)S(=O)(=O)c1ccc2nc(NC(=O)c3cccnc3)sc2c1 do in these assays?
TbHK1 inh: -51; NPY2 pot ag: -13; NPY Y1 blocker: 0; NPY-Y2 antag: 2; NPY1 pot ag: -3; m-calpain inh: -56

What do the screens show for `Cc1cncn1CCc1nc2c3ccccc3nc(SCC(=O)Nc3cccc(Cl)c3)n2n1`?
TbHK1 inh: -5; NPY2 pot ag: -26; NPY Y1 blocker: 49*; NPY-Y2 antag: 33*; NPY1 pot ag: -107; m-calpain inh: 12

How did c1ccc(-c2nc(NCc3cccnc3)c3ccccc3n2)cc1 do in these assays?
TbHK1 inh: -8; NPY2 pot ag: 18; NPY Y1 blocker: -4; NPY-Y2 antag: 3; NPY1 pot ag: 18; m-calpain inh: 20

Results for N#CC(C(=O)NC1CCCCC1)=C1CCCCCC1 ?
TbHK1 inh: 2; NPY2 pot ag: -8; NPY Y1 blocker: 8; NPY-Y2 antag: -1; NPY1 pot ag: 1; m-calpain inh: -1

Results for O=C(O)CCC(=O)Nc1nc(-c2ccccc2)cs1 ?
TbHK1 inh: -4; NPY2 pot ag: -14; NPY Y1 blocker: 12; NPY-Y2 antag: 22*; NPY1 pot ag: -41; m-calpain inh: -8

Results for Brc1ccc(N/N=C(/N=Nc2nn[nH]n2)c2ccccc2)cc1 ?
TbHK1 inh: -4; NPY2 pot ag: 53*; NPY Y1 blocker: -17; NPY1 pot ag: 64*; m-calpain inh: 12

Results for CC1CC(C)CN(c2oc(-c3ccco3)nc2C#N)C1 (configuration not stated) ?
TbHK1 inh: -18; NPY2 pot ag: 3; NPY Y1 blocker: 24*; NPY-Y2 antag: 27*; NPY1 pot ag: -33; m-calpain inh: -135

What do the screens show for `CC(=O)Nc1ccc(NC(=O)CSc2ccc([N+](=O)[O-])cn2)cc1`?
TbHK1 inh: -34; NPY2 pot ag: -9; NPY1 pot ag: -6; m-calpain inh: 9

What do the screens show for `O=C(NNC(=S)NC(=O)c1ccccc1[N+](=O)[O-])c1ccccc1Cl`?
TbHK1 inh: 17; NPY2 pot ag: 1; NPY Y1 blocker: -3; NPY-Y2 antag: 1; NPY1 pot ag: 24; m-calpain inh: -2

Source: PubChem (several laboratories)
